Measurements published in article PMC4969713 (Journal of Alzheimer's Disease, 2016).
Structures can show the parent of a compound that is named as a salt.

Tests used:
[1] = molecular target: 5-HT1A receptor (Homo sapiens, UniProt P08908); assay: Radioligand binding competition, 5-HT1A
[2] = molecular target: T1, 5-HT2C receptor (Homo sapiens, UniProt P28335); conditions: Table 2; cited from earlier work
T1 sequence (P28335 33-458): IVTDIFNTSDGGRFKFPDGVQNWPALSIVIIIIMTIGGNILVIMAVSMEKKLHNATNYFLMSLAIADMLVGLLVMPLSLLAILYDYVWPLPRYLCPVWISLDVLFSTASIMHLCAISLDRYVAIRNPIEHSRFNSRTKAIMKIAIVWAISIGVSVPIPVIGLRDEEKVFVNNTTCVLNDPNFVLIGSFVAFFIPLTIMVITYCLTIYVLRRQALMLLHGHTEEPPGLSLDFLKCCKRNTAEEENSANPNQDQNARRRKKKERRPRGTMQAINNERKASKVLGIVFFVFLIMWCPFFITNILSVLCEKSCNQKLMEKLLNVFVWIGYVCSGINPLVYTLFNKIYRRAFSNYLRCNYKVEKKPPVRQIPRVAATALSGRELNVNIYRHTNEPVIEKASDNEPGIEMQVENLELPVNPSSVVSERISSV

[3] = molecular target: P-glycoprotein (Homo sapiens, UniProt P08183); assay: Pgp-Glo ATPase assay; assay type: biochemical
How it was run: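 P-glycoprotein ATPase activity was measured with the Pgp-Glo assay system per the manufacturer's protocol. Orthovanadate-sensitive activity was determined in the presence of test compound.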

[4] = molecular target: Adrenergic α2C (Homo sapiens, UniProt P18825); assay: Radioligand competition, adrenergic α2C; assay type: binding
[5] = Brain/plasma/CSF distribution in Sprague Dawley rats; assay type: in vivo
[6] = molecular target: Adrenergic α1D (Homo sapiens, UniProt P25100); assay: Radioligand competition, adrenergic α1D; assay type: binding
[7] = test system: Sprague Dawley rats; assay: Passive avoidance, scopolamine-induced amnesia, rats; assay type: in vivo; conditions: 0.05 mg/kg IP
[8] = test system: calcium channels of L type; assay: Target panel binding, calcium channel L type
[9] = molecular target: 5-HT2B receptor (Rattus norvegicus, UniProt P30994); assay: Rat stomach fundus contraction assay
[10] = molecular target: hNav1.5 (Homo sapiens, UniProt Q14524); assay: Cardiac channel inhibition, hNav1.5; assay type: cell-based
[11] = test system: Dopaminergic receptors; assay: Radioligand competition, dopaminergic receptors; assay type: binding; conditions: compared to the 5-HT7 receptor
[12] = Metabolism in human microsomes; assay type: in vitro ADME; conditions: for Remaining quantity: HLM
[13] = test system: femur bone marrow cells; assay: Chromosomal aberrations in femur bone marrow cells; assay type: in vivo, mice
How it was run: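 Mice 8–12 weeks old, male and female, were dosed orally with test compound or cyclophosphamide 20 mg/kg. Schedule was single dose with kill at 24 h, or qd for 5 days with kill 6 h after the last dose. Colchicine 4 mg/kg was given orally 2.5 h before decapitation. Femur marrow was put into 0.55% KCl at 37°C for 15 min, then spun. Scoring covered 100 metaphases per animal (500 per group), expressed as % aberrant cells.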

[14] = molecular target: 5-HT1B receptor; conditions: Table 2; cited from earlier work
[15] = molecular target: CYP1A2 (Homo sapiens, UniProt P05177); assay: Metabolism by recombinant CYP1A2; assay type: in vitro ADME
[16] = Median lethal dose after single administration; set-up: species or system mice; conditions: male, CD1, mouse, in vivo
How it was run: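 Male CD1 mice received a single dose of test compound in saline, IP at 80–200 mg/kg or orally at 200–700 mg/kg. Each dose went to a separate group (n = 6). LD50 with standard error was derived by probit analysis.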

[17] = molecular target: 5-HT2B receptor (Homo sapiens, UniProt P41595); assay: Intracellular Ca2+ mobilization in HEK 297 cells expressing 5-HT2B; assay type: cell-based
[18] = molecular target: dopamine transporter (Homo sapiens, UniProt Q01959); assay: Target panel binding, dopamine transporter
[19] = test system: male BALB/c mice; assay: Novel object recognition, MK-801-induced; assay type: in vivo; conditions: 0.2 mg/kg MK-801; memantine 10 mg/kg; SB-742457 0.2 or 1.0 mg/kg
How it was run: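 All drugs were dissolved in saline and given IP; control animals received saline vehicle. Each group had at least 8 male BALB/c mice. Read-out was novel object recognition index, reported as mean ± SE.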

[20] = molecular target: CYP2D6 (Homo sapiens, UniProt P10635); assay: Metabolism by recombinant CYP2D6; assay type: in vitro ADME
[21] = Sprague Dawley, rat, CSF, iv, 2 mg/kg
[22] = Sprague Dawley, rat, brain, iv, 2 mg/kg
[23] = Sprague Dawley, rat, plasma, iv, 2 mg/kg
[24] = 1 mg/kg PO qd for 5 days, females
[25] = 1 mg/kg PO qd for 5 days, males

Chain of 5-HT2B receptor (Rattus norvegicus, UniProt P30994) (P30994 whole entry): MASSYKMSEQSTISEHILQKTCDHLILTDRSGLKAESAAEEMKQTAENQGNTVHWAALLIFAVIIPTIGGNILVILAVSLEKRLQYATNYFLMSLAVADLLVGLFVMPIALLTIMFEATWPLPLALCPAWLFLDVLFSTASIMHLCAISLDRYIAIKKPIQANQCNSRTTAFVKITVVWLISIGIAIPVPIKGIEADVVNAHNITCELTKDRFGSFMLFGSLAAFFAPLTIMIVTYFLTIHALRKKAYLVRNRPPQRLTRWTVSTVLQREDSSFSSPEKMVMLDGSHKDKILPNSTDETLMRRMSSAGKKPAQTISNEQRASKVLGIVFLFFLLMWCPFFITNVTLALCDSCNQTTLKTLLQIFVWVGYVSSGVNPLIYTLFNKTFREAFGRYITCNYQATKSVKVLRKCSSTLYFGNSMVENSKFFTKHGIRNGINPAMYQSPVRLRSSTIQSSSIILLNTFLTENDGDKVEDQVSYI
Chain of 5-HT2B receptor (Homo sapiens, UniProt P41595) (P41595 whole entry): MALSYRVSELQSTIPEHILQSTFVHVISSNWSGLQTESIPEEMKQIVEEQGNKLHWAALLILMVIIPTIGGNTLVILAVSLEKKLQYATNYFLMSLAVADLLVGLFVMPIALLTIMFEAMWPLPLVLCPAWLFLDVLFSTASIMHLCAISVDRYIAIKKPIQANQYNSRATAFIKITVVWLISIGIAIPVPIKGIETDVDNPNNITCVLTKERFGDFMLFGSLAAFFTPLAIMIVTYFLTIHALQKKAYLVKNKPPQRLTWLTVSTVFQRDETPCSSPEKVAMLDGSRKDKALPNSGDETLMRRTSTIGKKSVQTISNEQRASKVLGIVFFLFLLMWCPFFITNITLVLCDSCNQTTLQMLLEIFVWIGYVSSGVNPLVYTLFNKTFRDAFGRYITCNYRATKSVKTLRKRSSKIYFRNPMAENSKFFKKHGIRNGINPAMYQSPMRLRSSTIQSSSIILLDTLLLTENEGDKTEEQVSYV
Chain of hNav1.5 (Q14524 whole entry): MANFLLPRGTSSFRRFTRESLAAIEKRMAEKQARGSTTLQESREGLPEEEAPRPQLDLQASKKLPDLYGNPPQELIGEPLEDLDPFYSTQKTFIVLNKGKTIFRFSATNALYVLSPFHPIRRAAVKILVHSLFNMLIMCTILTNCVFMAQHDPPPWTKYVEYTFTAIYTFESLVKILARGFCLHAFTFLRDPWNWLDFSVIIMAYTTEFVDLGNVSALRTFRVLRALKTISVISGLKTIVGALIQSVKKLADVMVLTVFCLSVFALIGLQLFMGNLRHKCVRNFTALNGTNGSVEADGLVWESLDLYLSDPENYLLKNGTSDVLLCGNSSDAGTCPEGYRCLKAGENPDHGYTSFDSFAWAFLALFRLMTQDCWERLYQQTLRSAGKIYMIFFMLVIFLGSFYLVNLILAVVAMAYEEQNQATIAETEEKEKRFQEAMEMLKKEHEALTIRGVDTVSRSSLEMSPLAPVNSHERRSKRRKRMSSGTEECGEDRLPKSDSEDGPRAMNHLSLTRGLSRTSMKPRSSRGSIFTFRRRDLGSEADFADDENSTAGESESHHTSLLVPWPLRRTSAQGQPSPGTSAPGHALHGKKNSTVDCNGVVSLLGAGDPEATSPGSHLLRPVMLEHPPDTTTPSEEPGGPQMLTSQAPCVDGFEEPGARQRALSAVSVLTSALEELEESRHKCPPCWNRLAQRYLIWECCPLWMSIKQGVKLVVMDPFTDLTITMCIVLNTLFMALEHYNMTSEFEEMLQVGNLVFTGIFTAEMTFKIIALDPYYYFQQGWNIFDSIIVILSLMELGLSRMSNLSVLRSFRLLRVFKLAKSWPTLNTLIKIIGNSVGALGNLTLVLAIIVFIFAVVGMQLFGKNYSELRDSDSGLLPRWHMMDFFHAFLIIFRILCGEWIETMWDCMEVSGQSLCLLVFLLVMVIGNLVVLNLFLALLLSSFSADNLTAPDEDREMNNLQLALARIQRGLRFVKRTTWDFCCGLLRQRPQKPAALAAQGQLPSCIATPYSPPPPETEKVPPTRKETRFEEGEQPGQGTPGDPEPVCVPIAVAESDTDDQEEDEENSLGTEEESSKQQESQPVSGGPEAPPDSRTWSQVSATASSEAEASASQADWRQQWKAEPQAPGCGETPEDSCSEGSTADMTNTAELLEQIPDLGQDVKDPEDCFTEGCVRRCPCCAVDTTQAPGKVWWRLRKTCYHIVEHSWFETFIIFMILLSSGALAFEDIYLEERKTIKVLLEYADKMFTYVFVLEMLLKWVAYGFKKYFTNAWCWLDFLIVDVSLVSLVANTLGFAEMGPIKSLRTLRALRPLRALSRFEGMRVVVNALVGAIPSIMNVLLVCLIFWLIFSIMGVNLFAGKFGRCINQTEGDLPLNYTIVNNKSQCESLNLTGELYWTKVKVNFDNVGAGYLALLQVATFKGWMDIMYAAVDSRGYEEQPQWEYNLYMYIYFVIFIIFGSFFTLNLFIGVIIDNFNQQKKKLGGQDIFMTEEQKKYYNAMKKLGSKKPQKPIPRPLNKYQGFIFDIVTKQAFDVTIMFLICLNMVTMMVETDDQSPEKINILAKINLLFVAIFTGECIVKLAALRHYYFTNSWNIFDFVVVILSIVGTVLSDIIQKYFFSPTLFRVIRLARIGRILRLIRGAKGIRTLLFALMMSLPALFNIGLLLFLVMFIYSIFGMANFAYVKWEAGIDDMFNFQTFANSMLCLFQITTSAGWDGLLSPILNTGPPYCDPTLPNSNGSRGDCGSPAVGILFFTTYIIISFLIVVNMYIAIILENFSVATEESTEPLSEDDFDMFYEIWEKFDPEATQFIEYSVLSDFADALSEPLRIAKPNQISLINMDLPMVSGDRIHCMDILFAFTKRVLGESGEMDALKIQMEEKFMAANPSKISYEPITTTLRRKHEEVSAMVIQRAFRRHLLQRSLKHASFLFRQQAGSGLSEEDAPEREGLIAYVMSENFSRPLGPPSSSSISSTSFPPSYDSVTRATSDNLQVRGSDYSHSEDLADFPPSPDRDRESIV
Chain of P-glycoprotein (P08183 whole entry): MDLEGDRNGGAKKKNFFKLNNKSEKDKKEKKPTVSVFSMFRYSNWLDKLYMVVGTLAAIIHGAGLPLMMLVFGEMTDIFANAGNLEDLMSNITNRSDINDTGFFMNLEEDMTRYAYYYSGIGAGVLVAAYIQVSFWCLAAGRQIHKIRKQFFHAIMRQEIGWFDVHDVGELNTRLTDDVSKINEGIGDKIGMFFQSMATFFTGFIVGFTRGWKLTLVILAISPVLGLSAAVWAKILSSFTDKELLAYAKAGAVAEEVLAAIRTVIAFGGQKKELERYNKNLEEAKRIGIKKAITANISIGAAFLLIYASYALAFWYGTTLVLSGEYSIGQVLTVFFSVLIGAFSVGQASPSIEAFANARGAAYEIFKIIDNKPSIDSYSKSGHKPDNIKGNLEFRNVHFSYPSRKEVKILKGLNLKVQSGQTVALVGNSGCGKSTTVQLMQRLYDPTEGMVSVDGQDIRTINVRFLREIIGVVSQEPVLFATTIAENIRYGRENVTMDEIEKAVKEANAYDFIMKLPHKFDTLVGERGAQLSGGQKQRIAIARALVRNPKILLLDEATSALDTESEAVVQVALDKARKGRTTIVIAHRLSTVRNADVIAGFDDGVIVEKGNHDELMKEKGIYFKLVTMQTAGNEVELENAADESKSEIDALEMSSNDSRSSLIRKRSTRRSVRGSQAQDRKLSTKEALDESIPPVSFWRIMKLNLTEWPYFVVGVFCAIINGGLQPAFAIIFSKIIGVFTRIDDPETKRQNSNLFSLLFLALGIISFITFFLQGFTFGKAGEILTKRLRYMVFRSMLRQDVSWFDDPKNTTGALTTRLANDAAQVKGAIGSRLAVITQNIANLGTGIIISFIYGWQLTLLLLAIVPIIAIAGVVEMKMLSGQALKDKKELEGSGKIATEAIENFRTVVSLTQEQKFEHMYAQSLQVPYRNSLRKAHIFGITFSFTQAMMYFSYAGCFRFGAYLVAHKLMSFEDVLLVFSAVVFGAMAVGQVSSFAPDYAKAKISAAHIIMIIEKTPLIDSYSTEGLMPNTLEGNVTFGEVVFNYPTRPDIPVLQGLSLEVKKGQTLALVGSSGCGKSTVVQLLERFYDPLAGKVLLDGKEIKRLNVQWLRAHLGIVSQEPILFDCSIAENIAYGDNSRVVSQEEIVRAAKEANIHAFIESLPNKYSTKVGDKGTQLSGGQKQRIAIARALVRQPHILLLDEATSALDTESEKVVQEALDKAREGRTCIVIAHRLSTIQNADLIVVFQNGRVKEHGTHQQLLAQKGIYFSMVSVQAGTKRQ
Chain of dopamine transporter (Q01959 whole entry): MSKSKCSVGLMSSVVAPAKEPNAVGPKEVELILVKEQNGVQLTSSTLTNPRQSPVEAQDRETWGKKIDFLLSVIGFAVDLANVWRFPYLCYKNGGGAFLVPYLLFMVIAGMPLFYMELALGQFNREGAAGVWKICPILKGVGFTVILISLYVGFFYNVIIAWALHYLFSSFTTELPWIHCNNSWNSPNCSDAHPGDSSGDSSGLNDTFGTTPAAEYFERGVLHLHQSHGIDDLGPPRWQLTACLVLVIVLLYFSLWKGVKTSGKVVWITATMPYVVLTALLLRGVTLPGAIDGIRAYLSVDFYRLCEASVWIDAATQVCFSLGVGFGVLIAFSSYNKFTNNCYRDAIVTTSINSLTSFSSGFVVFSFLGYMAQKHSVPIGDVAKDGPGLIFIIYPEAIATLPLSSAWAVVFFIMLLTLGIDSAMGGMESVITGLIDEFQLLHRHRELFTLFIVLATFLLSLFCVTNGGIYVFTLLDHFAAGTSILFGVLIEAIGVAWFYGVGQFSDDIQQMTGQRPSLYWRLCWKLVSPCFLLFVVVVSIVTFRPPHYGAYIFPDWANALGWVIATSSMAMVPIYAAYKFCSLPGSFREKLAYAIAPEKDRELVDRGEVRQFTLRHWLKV

In the case of Cc1ccc2c(c1)c1c(n2CCc2ccccc2)CCN(C)C1 [AVN-101, 2,8-dimethyl-5-penethyl-2,3,4,5-tetra-hydro-1h-pyrido[[4,3-B]]indole hydrochloride], the Ki [1] is given as over 30 nM, the Ki [2] is given as 1.17 nM and the EC50 [3] is given as about 50000 nM. The “effect on Pgp ATP-ase activity” value ([3]; orthovanadate-sensitive ATPase) was “strong activation”, the Ki [4] was 0.41 to 3.6 nM and the “binding to blood cells” value ([5]; IV 2 mg/kg, 5 min after injection) was “low binding capacity”. For the same molecule, the Vss_obs ([5]; Plasma, IV 2 mg/kg) was 11.6136 L/kg, the AUC(0-inf) [5, 21] was 31.7 ng·h/mL and the AUC(0-t) [5, 21] was 25.3 ng·h/mL. For the same molecule, the Cmax [5, 21] was 11 ng/mL, the half-life [5, 21] was 97.5 min and the k el [5, 21] was 0.000118 s⁻¹. For the same molecule, the AUC(0-inf) [5, 22] was 8960 ng·h/mL, the AUC(0-t) [5, 22] was 8000 ng·h/mL and the Cmax [5, 22] was 4660 ng/mL. For the same molecule, the Tmax [5, 22] was 4.8 min, the half-life [5, 22] was 75.7 min and the k el [5, 22] was 0.000153 s⁻¹. It also gave an AUC(0-inf) [5, 23] of 522 ng·h/mL, an AUC(0-t) [5, 23] of 376 ng·h/mL and a C0 [5, 23] of 308 ng/mL. It also gave a Cmax [5, 23] of 274 ng/mL, a Tmax [5, 23] of 4.98 min and a Vd [5, 23] of 13.2 L/kg. The clearance [5, 23] was 63.9 mL/min/kg, the half-life [5, 23] was 143 min and the k el [5, 23] was 8e-05 s⁻¹. For the same molecule, the Ki [6] was 30.2 nM, the “reversal of pro-amnesic action of Scopolamine” value [7] was “significantly reverse” and the binding [8] was “does not bind”. For the same molecule, the “blockade of α methyl-serotonin-induced fundus contraction” value [9] was “effectively blocking”, the “agonistic activity (fundus contraction)” value ([9]; AVN-101 alone) was “lacked intrinsic agonistic activity” and the IC50 [10] was 2400 nM. The inhibition at 31.6 µM ([10]; read-out: % Inhibition at 31.6μM) was 97%, the affinity [11] was “very low affinity” and the k el ([12]; 1μM) was 0.335. The “original AVN-101 consumed” value ([12]; 2μM, 30-min incubation) was 57%, the Remaining quantity ([12]; AVN-101 1 μM, 7.9 min) was 3.0% and the Remaining quantity ([12]; AVN-101 1 μM, 30 min) was 2%. It also gave a Remaining quantity ([12]; AVN-101 2 μM, 7.9 min) of 40.0%, a Remaining quantity ([12]; AVN-101 2 μM, 30 min) of 43% and a half-life at 1 µM ([12]; human, liver microsomes) of 2.07 min. For the same molecule, the microsomal CLint at 1 µM ([12]; human, liver microsomes) was 335 µL/min/mg, the “Cells with multiple aberrations” value [13, 24] was 0% and the “Total altered metaphases (%)” value [13, 24] was 0.8 ± 0.4%. For the same molecule, the “cells with aberration, Double fragment” value [13, 24] was 0%, the “cells with aberration, Single fragment” value [13, 24] was 0.8% and the “cells with aberration, exchanges” value [13, 24] was 0%. The “cells with aberration, gaps” value [13, 24] was 0%, the “Cells with multiple aberrations” value [13, 25] was 0% and the “Total altered metaphases (%)” value [13, 25] was 1.4 ± 0.5%. The “cells with aberration, Double fragment” value [13, 25] was 0%, the “cells with aberration, Single fragment” value [13, 25] was 1.2% and the “cells with aberration, exchanges” value [13, 25] was 0%. For the same molecule, the “cells with aberration, gaps” value [13, 25] was 0.2%, the “Cells with multiple aberrations” value ([13]; 1 mg/kg PO single dose, males) was 0% and the “Total altered metaphases (%)” value ([13]; 1 mg/kg PO single dose, males) was 1.2 ± 0.5%. The “cells with aberration, Double fragment” value ([13]; 1 mg/kg PO single dose, males) was 0%, the “cells with aberration, Single fragment” value ([13]; 1 mg/kg PO single dose, males) was 1.2% and the “cells with aberration, exchanges” value ([13]; 1 mg/kg PO single dose, males) was 0%. The “cells with aberration, gaps” value ([13]; 1 mg/kg PO single dose, males) was 0%, the “Cells with multiple aberrations” value ([13]; 20 mg/kg PO single dose, males) was 0% and the “Total altered metaphases (%)” value ([13]; 20 mg/kg PO single dose, males) was 1.6 ± 0.6%. The “cells with aberration, Double fragment” value ([13]; 20 mg/kg PO single dose, males) was 0%, the “cells with aberration, Single fragment” value ([13]; 20 mg/kg PO single dose, males) was 0.6% and the “cells with aberration, exchanges” value ([13]; 20 mg/kg PO single dose, males) was 0%. For the same molecule, the “cells with aberration, gaps” value ([13]; 20 mg/kg PO single dose, males) was 1.0%, the Ki [14] was 720 nM and the remaining at 0.5 h, 2 µM [15] was 46%. The LD50 at 2 weeks ([16]; ip) was 105 ± 5 mg/kg, the LD50 at 2 weeks ([16]; po) was 331 ± 101 mg/kg and the “agonistic activity (intracellular free Ca2+)” value ([17]; AVN-101 alone, 10μM) was “lacked intrinsic agonistic activity”. For the same molecule, the “blockade of α methyl-serotonin-induced Ca2+ spike” value ([17]; αMet5-HT 5μM, AVN-101 10μM) was “effectively blocking”, the binding [18] was “does not bind” and the “effect on deficit in novel object recognition” value [19] was “partially reverse”. The remaining at 0.5 h, 2 µM [20] was 0%.
